Tn6 DDE FP = disrupts Tn6 cyclic peptide binding to fibrin D-Dimer-E complex; inhibition, % at 8.3 µM; Fibrin DD(E) TRITC-Tn6 fluorescence polarization displacement; AID 720509; hit rate 0.21% among 370,000;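 active = inhibition above a per-campaign cutoff: mean of compounds within control limits plus 3 SD, cut at about 15% in these data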;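 note: 0% = median of all compound wells on the plate and 100% = blocking peptide control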
ADAM17 inh = inhibits human ADAM17; recombinant ADAM17, EDANS/DABCYL FRET peptide cleavage; AID 720648; P78536; inhibition, % at 6.95 µM; hit rate 0.83% among 370,000;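 active = inhibition above the mean of compounds lying between control limits plus 3 SD, set per campaign, cut at about 8.5% in these data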;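 note: 0% = DMSO-only wells as the low control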
ADAM10 inh = ADAM10 inhibition, QFRET primary screen. recombinant ADAM10, EDANS/DABCYL FRET peptide cleavage, 3 h. hit rate 0.62% among 370,000. O14672. inhibition, % at 7 µM;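 active = inhibition above a per-campaign cutoff equal to the mean of compounds falling between control-based bounds plus 3 SD, cut at about 20% in these data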;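 note: 0% = DMSO wells while the 100% control is not disclosed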
Target sequence (O14672 214-748 limits assumed): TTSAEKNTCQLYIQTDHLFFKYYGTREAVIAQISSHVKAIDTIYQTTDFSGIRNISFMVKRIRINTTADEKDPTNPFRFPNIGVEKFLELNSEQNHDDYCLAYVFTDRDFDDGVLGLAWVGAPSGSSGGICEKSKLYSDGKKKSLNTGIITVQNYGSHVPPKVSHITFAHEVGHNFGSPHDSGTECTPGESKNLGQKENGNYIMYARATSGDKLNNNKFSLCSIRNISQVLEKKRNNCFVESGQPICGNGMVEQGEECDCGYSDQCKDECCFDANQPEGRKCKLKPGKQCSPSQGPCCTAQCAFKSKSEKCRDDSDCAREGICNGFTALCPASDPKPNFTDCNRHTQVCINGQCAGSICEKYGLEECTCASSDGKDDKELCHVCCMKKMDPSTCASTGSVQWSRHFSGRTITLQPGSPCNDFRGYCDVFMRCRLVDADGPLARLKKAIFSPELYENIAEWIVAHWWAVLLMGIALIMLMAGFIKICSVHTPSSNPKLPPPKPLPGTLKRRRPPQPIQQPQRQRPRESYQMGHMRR
MT1-MMP act inh = MT1-MMP (human) activation inhibition. GFP/RFP ratio change, % at 20 µM. P50281. AID 651647. HT1080 RFP-PRO-GFP cells, GFP/RFP ratio fluorescence, overnight; percent of plate control window, DMSO zero. hit rate 0.061% among 360,000;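 active = GFP/RFP ratio change of at least 30% with cell ATP level not reduced by more than half and red fluorescence within 50% of control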
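Assay system – RFP-PRO-GFP reporter HT1080 cells · Compound dosing – single dose of 20 µM compound, 1% DMSO final · Incubation – overnight compound exposure at 37 °C · Measure – GFP/RFP fluorescence ratio · Benchmarks – DMSO wells and RFP-L50D-GFP cells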
DDE Tn7 FP inh = inhibitors of Tn7 peptide binding to human fibrin DD(E); FP displacement of FITC-Tn7 peptide from fibrin DD(E); 0% = median of compound wells per plate; inhibition, % at 8.3 µM; hit rate 0.13% among 370,000; AID 720508;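 active = inhibition above the mean of compounds falling within the control limits plus 3 SD of them, cut at about 14% in these data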;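 note: 0% = plate median of compound wells and 100% = 10 µM Aha-Tn7 peptide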
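Assay system: Fibrin-DD(E) protein isolated from polymerized human fibrin clots; read-out basis: percent inhibition; medium: Tris/NaCl/CaCl2 buffer, pH 7.8; signal: FP measurement; incubation: 10 min plus 3 h, room temperature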
MT1-MMP conf = blocks activation of human MT1-MMP in validation testing; shares compounds with MT1-MMP act inh; HT1080 RFP-PRO-GFP cells, GFP and RFP fluorescence ratio, overnight; inhibition, % at 20 µM; hit rate 10% among 200;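 active = inhibition of at least 50% in the primary cell screen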
* = called active by the depositor; . = no result given. Shown are actives, neighbours in structure and some others; about 1.6% of the full set was active somewhere.

SMILES	Tn6 DDE FP	ADAM17 inh	ADAM10 inh	MT1-MMP act inh	DDE Tn7 FP inh	MT1-MMP conf
C[N+]1=C(N)NC2=C3CCCCC3n3c(=O)n(-c4ccccc4)c(=O)n3C2C1 (configuration not stated)	2	-2	-7	.	5	.
Nc1c(Cl)cc(-c2csc(N3CCCC3c3nc4cc(Cl)c(Cl)cc4n3CCCO)n2)cc1Cl (configuration not stated)	5	0	5	-2	0	.
Cc1cc(O)cc(=O)n1-c1cc(F)c(F)c(F)c1	-3	-5	-11	.	0	.
COc1ccc(S(=O)(=O)N2CCc3ccccc3C2)cc1OC	-3	4	21*	1	-4	.
COC(=O)c1cc(-c2ccc(Oc3ccccc3)cc2)c(=O)n2c1CCC2	-12	-39	-109	.	4	.
COc1ccc(CN2C[C@H](COCc3ccccc3)Oc3cccc(N4CCCC4)c3S2(=O)=O)cc1	-3	0	-6	.	-7	.
CNc1ccccc1C(C)(C)c1cc(-c2cccc(OC)c2)no1	3	1	4	47*	0	54*
CN(C)S(=O)(=O)c1ccc(Cl)c(C(=O)Nc2nc3ccccc3[nH]2)c1	2	-4	-7	-1	-9	.
COc1cc(/C=C/c2cc(OC(C)=O)c3ccccc3n2)c(OC(C)=O)c([N+](=O)[O-])c1	-2	0	1	37*	0	24
COc1ccc(N2CCN(c3oc(COc4ccccc4Cl)nc3C#N)CC2)cc1	1	-1	4	3	11	.
COc1cc(OC)cc(C(=O)NC(=S)NNC(=O)[C@H]2C[C@@H]2c2ccccc2)c1	6	1	6	9	0	.
O=C(Nc1ccc(S(=O)(=O)Nc2ccccc2)cc1)C1COc2ccccc2O1 (configuration not stated)	-1	5	8	31*	-2	7
COc1ccc(C2=Nn3c(nnc3-c3cccnc3)SC2)cc1OC	6	-1	9	3	3	.
CCOC(=O)CSc1nc2sc3c(c2c(=O)n1-c1ccccc1)CCN(C(C)C)C3	19*	-91	-219	-4	4	.
CC(Nc1nc(-c2ccc(Cl)cc2)cs1)c1nc2cc(Cl)c(N3CCCCC3)cc2n1CCOCCO (configuration not stated)	0	7	22*	2	0	.
Cc1c(C(=O)OCC(=O)NCC2CCCO2)oc2ccccc12 (configuration not stated)	4	-4	-2	33*	4	3
CNc1ccccc1C(C)(C)c1cc(-c2ccco2)n[nH]1	-1	0	-3	34*	4	8
O=[N+]([O-])c1cc(Br)c(O)c(C=Nc2ccc(N3CCOCC3)cc2)c1	13	0	1	40*	3	4
CN(c1cc2c(c3c1ccn3C)C1CCC2C1)C1CCCCC1 (configuration not stated)	-2	1	6	35*	-1	1
C[C@H]1[C@@H](OC(=O)NCc2cccs2)CC[C@@]23CCCN2C(=O)CCC[C@@H]13	5	-1	2	.	3	.
OCCN(CCO)c1nc(N2CCCCC2)c2nc(N(CCO)CCO)nc(N3CCCCC3)c2n1	1	-52	-159	-59	26*	.
COC(=O)C1=C(C)N(Cc2ccc(Cl)cc2)C(=S)NC1c1ccccc1 (configuration not stated)	-6	3	10	.	-3	.
C=CCN1C(=O)[C@@H](CC(=O)N2CCSCC2)[C@]2(C(=O)OC)CCCCC=C12	-4	2	-12	.	4	.
CN(C1CCCCC1)S(=O)(=O)c1ccc(NC(=O)c2ccc(Br)o2)cc1	-12	6	20*	-5	3	.
CCn1c2ccccc2nc2cc3c(cc21)c(Cl)c(=O)c1ccccc13	12	-1	-15	36*	-5	-2
SMILES	Tn6 DDE FP	ADAM17 inh	ADAM10 inh	MT1-MMP act inh	DDE Tn7 FP inh	MT1-MMP conf
Cc1ccc(C)c(Nc2nc(N)c3ccccc3n2)c1	3	-3	-2	31*	4	19
O=C(Nc1ccc2c(c1)CCC2)c1cc(S(=O)(=O)N2CCN(c3ccccc3)CC2)ccc1Cl	-12	7	22*	-2	-4	.
O=C(Nc1cccc2[nH]ncc12)NS(=O)(=O)c1ccccc1	60*	-1	2	4	3	.
COC(CNC(=O)c1ccc2c3c(onc13)-c1ccccc1C2=O)OC	6	1	1	34*	2	.
COc1ccc(NS(=O)(=O)c2cccc(C(=O)N/N=C(/C)c3ccc(-n4ccnc4)cc3)c2)cc1	-3	-3	-16	0	5	.
Nc1nc(Nc2cccc(F)c2)nc2ccccc12	-8	-2	-13	35*	0	25
CC(C)(C)OC(=O)CNC(=O)c1[nH]cnc1C(=O)NCC(=O)OCc1ccccc1	2	0	6	-4	8	.
Cc1c(CN2CCN(c3ncc(Cc4ccccc4)cn3)CC2)c(=O)n(-c2ccccc2)n1C	-1	-3	-15	.	3	.
CCCCOC(=O)CCN1C(=O)/C(=C/c2ccccc2)SC1=S	-9	0	3	.	4	.
CCOc1ccc(S(=O)(=O)Nc2ccc(C(=O)N/N=C(\C)c3ccc(-n4ccnc4)cc3)cc2)cc1	-10	9.0*	11	-4	0	.
O=S(=O)(c1ccc2nc(COc3ccc(Cl)cc3Cl)[nH]c2c1)N1CCOCC1	-6	3	7	35*	-1	14
COc1ccc(-c2cc(NC(=O)Cc3c(C)[nH]c4ccccc34)ccc2Nc2cccnc2)cc1F	3	0	3	.	0	.
N#CCCN1CCCc2cc(N=Nc3ccc(C(F)(F)F)cc3)ccc21	-6	0	4	32*	-3	28
C=CCN1C(=O)[C@@H](CC(=O)NCCCOC)[C@]2(C(=O)OCC)CCCCC/C=C/12	-2	0	1	.	-3	.
COc1ccc(CC(=O)NCc2ccc3c(c2)cc(C)n3C)cc1	-3	-2	-3	.	4	.
CN1C2=CC=CC=CC2=[N+](C)C12C=CC(=[N+]([O-])[O-])C=C2[N+](=O)[O-] (configuration not stated)	-6	-3	0	39*	-7	31
CN1/C(=C\C(=O)CN2C(=O)NC3(CCCCCC3)C2=O)C(C)(C)c2ccccc21	-7	-15	-57	34*	-3	27
Brc1ccc(C=Nc2ccc(Nc3ccccc3)cc2)s1	.	.	.	49*	.	.
COC(=O)[C@]12C[C@H](CC(=O)NCC34CC5CC(CC(C5)C3)C4)C(=O)N(CCc3ccc(OC)c(OC)c3)C1=C[C@H](C(C)C)O[C@@H]2C1CC1	-6	3	12	.	0	.
O=C(NC1CCCCN(Cc2cccc(Cl)c2)C1=O)C1CCCCC1 (configuration not stated)	-5	-2	-3	.	-4	.

Compound activity as filed in PubChem.
